Results as given in the EternaBench riboswitch data.

Test system: MS2 coat protein
Test: apparent Kd, MS2 coat protein; higher = weaker binding; RNA-MaP array
Procedure, shortened: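 Fluorescently labeled MS2 coat protein, from 1.5 nM to 3 μM, was incubated at room temperature with designed RNAs transcribed on an Illumina sequencing chip from sequenced DNA templates. Times ran from 0.8–1.5 h at the lowest concentrations to 10–20 min at the highest, in Tris-HCl pH 7.5 buffer with KCl, MgCl2, BSA, DTT, tRNA and Tween20, with or without input ligand. Each apparent Kd is the median of per-cluster binding-curve fits, and designs with fewer than 10 measured clusters were excluded.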

[1] = designed as: OFF switch for flavin mononucleotide, no ligand
[2] = ligand present: flavin mononucleotide, designed as: OFF switch for flavin mononucleotide
[3] = designed as: ON switch for flavin mononucleotide, no ligand
[4] = ligand present: flavin mononucleotide, designed as: ON switch for flavin mononucleotide

Sequence | apparent Kd [1] [nM] | apparent Kd [2] [nM] | further results
CAUGUAGGCGAGAAGGCAACCGCGGUCCGGGAUUGAGGAUAUCGGCCAGGUGAUCCCGCCCAACAUGAGGAUCACCCAUGUAGC | 339 | 202 | 
GGGUAACAUGAGGAUCACCCAUGUGAGGAUAUCCAUUGUUGGCGACCGGUACGACCACGGAGAAGGCACAGUUC | 35 | 69.5 | 
CCAGGACAUGAGGAUCACCCAUGUCAACAUCAAAUAAGCGCGUAGGAUAUCAAUACUGAAAGCUUUGAGAAGGACGAGAGGGUA |  |  | apparent Kd [3]: 22.8 nM; apparent Kd [4]: 17.8 nM
ACAUAGUAAGGAUAUCUCCUGUUCGAGAAAGAGAGGCAUAAAGAGAAGGUACAUGAGGAUCACCCAUGUGACGA | 7.51 | 7.26 | 
CGAUCUGGCUAAGGAUAUCAAGUGCGCAUGGUUUGACAGCACAUGAGGAUCACCCAUGUAACGCAUGAGAAGGUAGGCACACAG | 223 | 183 | 
CCGUUCGCCGAGAAGGGACAGGACUUAAUAGCGUCAGGAUAUCGCGGACCGUGAUUCUAUGACAUGAGGAUCACCCAUGUGCUU | 34.7 | 11.7 | 
CAUCAUGGGCUUGGACAAAUUGUGCUUGAUACCAGAAAUCACCGGUUCCCUUGGCAGCAACCCACAUGAGGAUCACCCAUGUGGA |  |  | apparent Kd (designed as: OFF switch for theophylline, no ligand): 20.6 nM; apparent Kd (ligand present: theophylline, designed as: OFF switch for theophylline): 31.2 nM
AAUAUAGCAGGAUAUACAGAACACCAAUAGACUUCGUUUAGACAUGAGGAUCACCCAUGUAGAAGGGCUCAGAC | 9.85 | 9.18 | 
UAUAAUGAAGGAUAUACAUGAGGAUCACCCAUGUUAGACUCUCAGUCGACAGUAAUCCGUAGAAGGUCAUGCCA | 12.3 | 13.6 | 
ACGAUGAUAGAAGGAUAUAGGCCGAACAUGAGGGACAUGAGGAUCACCCAUGUGACAGUCGGACCCUAGAAGGUCUCGAUACUC | 21.2 | 15.1 | 
UGAACACUGUGAGGAUAUCCACAUGAGGAUCACCCAUGUUUCCUCAGUGAUGCUAUAGCUUCCACGGAGAAGGCACAUGUAAUC | 31.2 | 48.2 | 
CACAUGAGGAUCACCCAUGUGUGGUGGGUGGUGCAACAUUGUAAGGAUAUAAUGGACGUCGGCCCUUAGAAGGUACAUUGUACG | 139 | 110 | 
CGGCCACAUGAGGAUCACCCAUGUAGUUCGUCUAAAGGAUAUCCAGGUGGGUGACUCCAAGGAGAAGGUUAGGACG |  |  | apparent Kd [3]: 54.7 nM; apparent Kd [4]: 39.3 nM
UCUUUUCAACAGAAGGAAUGCAGGCGAUAUGAUUGUUUCCGUCAGACAUGAGGAUCACCCAUGUAUUAGGAUAUGUGAAACAGU | 6.2 | 7.15 | 
GCAUGCGGCAAGGAUAUCAAUGCUAUGGUCUAAUGAGAAGGUGCCACAUGAGGAUCACCCAUGUUUCCGGCGAG | 30.8 | 123 | 
UUAAAACUAGGAUAUACAUGAGGAUCACCCAUGUGAACACACAAACAAAGAAAAUAAUGUAGAAGGAGACUAUA | 10.8 | 8.87 | 
ACUGUACUGGGAGGAUAUGGAGAGUUACCGUAAAUAAUCUACUAGACAUGAGGAUCACCCAUGUUCCAGAAGGCCCCAUGGACC |  |  | apparent Kd [3]: 14.9 nM; apparent Kd [4]: 10.4 nM
CUACAUGAGGAUCACCCAUGUGCCUCUGGUCAGGGUCACUACGAGGAUAUAAUAGUUUAGACGAGUUAGAAGGCGUAUGAGUUA | 111 | 77.4 | 
AAUUGUCGAGCAGGAUAUAGCUGACAGGAUAUUCAACUAACGACAUGAGGAUCACCCAUGUGUGGCUAGAAGGGCUUCAAGGCA |  |  | apparent Kd [3]: 15.2 nM; apparent Kd [4]: 11.5 nM
GACCUGUUAGGAUAUCGAAGGAGUCAAUACCAAGUGAGACACGAGAAGGAACAUGAGGAUCACCCAUGUGAACC | 11.4 | 15.7 | 
AAAACUUCUAAGAAGGUGAUUUGGGCAUAUCGUCGUUUUACAUGAGGAUCACCCAUGUUUAACGUCAAGGAUAUUAGGGAUUCC | 6.11 | 5.9 | 
GAACAACAUGAGGAUCACCCAUGUCAGGAUACCAGUCGAAAGUCAGACCCUUGGCAGCCUAUCACUCAGCAAAUAGAUAGUACAA |  |  | apparent Kd (designed as: ON switch for theophylline, no ligand): 15.2 nM; apparent Kd (ligand present: theophylline, designed as: ON switch for theophylline): 13.7 nM
AAGUACUUUGAGAAGGACCUCUCGAACAUGAGGAUCACCCAUGUCACGGAGUACCCGAUCGGCUGGUAGGAUAUCAUGGUACCG |  |  | apparent Kd [3]: 9.89 nM; apparent Kd [4]: 8.15 nM
AAUACAGCUACGGCCGCCACUUUAACUUGGUAUGGGUCCUUCACAAACAUGAGGAUCACCCAUGUAAGGACCGGGUAGCCUUGUU |  |  | apparent Kd (designed as: OFF switch for tryptophan, no ligand): 21.1 nM; apparent Kd (ligand present: tryptophan, designed as: OFF switch for tryptophan): 35 nM
AGUUUUCCUGAGAAGGUGGAGGUCUUUCAUUGCCAAGGAUAUCAGACAACAAUGUAGCCCAAACAUGAGGAUCACCCAUGUCUC |  |  | apparent Kd [3]: 70.7 nM; apparent Kd [4]: 42.1 nM
CCUGCAGGUCAGGAUAUCAUAUCUGGCUAACUAUGAGAAGGGACAACAUGAGGAUCACCCAUGUGGUGAUAACA | 666 | 509 | 
